Data on 18 molecules can be found in ChEMBL document CHEMBL3861955, “Pepluane and Paraliane Diterpenoids from Euphorbia peplus with Potential Anti-inflammatory Activity” (J Nat Prod, 2016).

Residues, ends and D or L forms follow the SMILES beside them. *: point of attachment. Cbz = O=C(OCc1ccccc1)*

Data set [1] is filed under the species Mus musculus. Nature of the data set: Cytotoxicity against mouse RAW264.7 cells assessed as decrease in cell viability by MTT assay. It counts as toxicity, cell-based. In short, it runs like this: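 Viability measured by MTT, run alongside the LPS/NO assay in the same RAW264.7 cultures: 2 × 10^5 cells/well in RPMI-1640, 24 h preincubation, compound serial dilutions up to 100 μM, then LPS (1 μg/mL) for 18 h. Absorbance read at 595 nm.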
A general note: Formazan colour is commonly taken as a measure of viable cells.

Data set [2] is described as follows: Antiinflammatory activity in mouse RAW264.7 cells assessed as inhibition of LPS-induced nitric oxide production after 18 hrs by Griess assay. The format is functional, cell-based. The following applies: RAW264.7, 18 h. Put shortly:
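RAW264.7 cells seeded at 2 × 10^5 cells/well in RPMI-1640 and preincubated 24 h. Compounds added as serial dilutions from a top concentration of 100 μM, then LPS (1 μg/mL) stimulation for 18 h. Supernatant nitrite measured with Griess reagent after 5 min incubation, absorbance at 550 nm; proteasome inhibitor MG-132 used as positive control.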
Background: The Griess reaction detects nitrite, a stable product of nitric oxide.

For orientation: IC50 means the midpoint of a concentration-inhibition curve. With `CC(=O)O[C@@H]1[C@H]2[C@@H](OC(=O)c3ccccc3)[C@@H](C)C[C@]2(O)[C@H](OC(C)=O)[C@@]2(C)[C@@H]3CC(C)(C)C(=O)[C@]3(O)C[C@@]12C`, the Activity result in data set [1] was “Non-Toxic”. For the same molecule, the IC50 in data set [2] was found to be 43.2 µM.

Regarding `CC(=O)O[C@@H]1[C@H]2[C@@H](OC(=O)c3ccccc3)[C@@H](C)C[C@]2(O)[C@H](OC(C)=O)[C@@]2(C)[C@@H]3CC(C)(C)C(=O)[C@]3(OC(C)=O)C[C@@]12C`, the Activity entry in data set [1] was “Non-Toxic”. Moreover, in data set [2], the IC50 was determined as 29.9 µM.

In the case of `CC(=O)O[C@H]1C[C@](C)(OC(C)=O)C[C@@H]2[C@@]1(OC(C)=O)C[C@@]1(C)[C@H](OC(C)=O)[C@H]3[C@@H](OC(=O)c4ccccc4)[C@@H](C)C[C@]3(O)[C@H](OC(C)=O)[C@@]21C`, the Activity result in data set [1] is “Non-Toxic”. Also, in data set [2], the IC50 is 37.1 µM.

In the case of `CC(=O)O[C@H]1C[C@](C)(O)C[C@@H]2[C@@]1(OC(C)=O)C[C@@]1(C)[C@H](OC(C)=O)[C@H]3[C@@H](OC(=O)c4ccccc4)[C@@H](C)C[C@]3(O)[C@H](OC(C)=O)[C@@]21C`, in data set [1], the Activity entry is listed as “Non-Toxic”. The half-maximal inhibitory concentration (IC50) in data set [2] was more than 50 µM.

As for `CC(=O)O[C@H]1C[C@](C)(O)C[C@@H]2[C@@]1(OC(C)=O)C[C@@]1(C)[C@H](OC(C)=O)[C@H]3[C@@H](OC(=O)c4ccccc4)[C@@H](C)[C@@H](OC(C)=O)[C@]3(O)[C@H](OC(C)=O)[C@@]21C`, the Activity entry in data set [1] was “Non-Toxic”. For the same molecule, in data set [2], the IC50 was more than 50 µM.

Turning to `CC(C)C[C@@H](C=O)NC(=O)[C@H](CC(C)C)NC(=O)[C@H](CC(C)C)NC(=O)OCc1ccccc1` [MG-132] (Cbz-Leu-Leu-Leu-aldehyde), in data set [2], the half-maximal inhibitory concentration (IC50) came out at 0.18 µM.

Turning to `CC(=O)O[C@@H]1[C@H]2[C@@H](OC(=O)c3ccccc3)[C@@H](C)C[C@]2(O)[C@H](OC(C)=O)[C@@]2(C)[C@@H]3CC(C)=CC(=O)[C@]3(OC(C)=O)C[C@@]12C`, in data set [1], the Activity entry is recorded as “Non-Toxic”. The IC50 in data set [2] turned out to be 36.6 µM.

Turning to `CC(=O)O[C@@H]1[C@H]2[C@@H](OC(=O)c3ccccc3)[C@@H](C)C[C@]2(O)C(=O)[C@@]2(C)[C@@H]3CC(C)(C)C(=O)[C@@H]3C[C@@]12C`, in data set [1], the Activity result is listed as “Non-Toxic”. The half-maximal inhibitory concentration (IC50) in data set [2] worked out at 38.3 µM.

`CC(=O)OC[C@@]12C[C@@]3(OC(C)=O)C(=O)C=C(C)C[C@H]3[C@]1(C)[C@@H](OC(C)=O)[C@@]1(O)C[C@H](C)[C@H](OC(=O)c3ccccc3)[C@@H]1[C@H]2OC(C)=O`: the Activity result in data set [1] is “Non-Toxic”. Further, the IC50 in data set [2] is more than 50 µM.

For the molecule `CC(=O)O[C@H]1C[C@](C)(O)C[C@@H]2[C@@]1(OC(C)=O)C[C@@]1(C)[C@H](OC(C)=O)[C@H]3[C@@H](O)[C@@H](C)C[C@]3(O)[C@H](OC(C)=O)[C@@]21C`, the Activity entry in data set [1] is “Non-Toxic”. Further, in data set [2], the IC50 is more than 50 µM.

Turning to `CC(=O)O[C@@H]1[C@H]2[C@@H](OC(=O)c3ccccc3)[C@@H](C)C[C@]2(O)[C@H](OC(C)=O)[C@@]2(C)[C@@H]3C[C@@](C)(OC(C)=O)CC(=O)[C@]3(OC(C)=O)C[C@@]12C`, the Activity entry in data set [1] was “Non-Toxic”. Moreover, in data set [2], the 50% inhibitory concentration (IC50) came to 47.5 µM.

Consider `CC(=O)O[C@@H]1[C@H]2[C@@H](OC(=O)c3ccccc3)[C@@H](C)C[C@]2(O)[C@H](OC(C)=O)[C@@]2(C)[C@@H]3C[C@](C)(O)CC(=O)[C@]3(OC(C)=O)C[C@@]12C`, for which the Activity entry in data set [1] was “Non-Toxic”. Further, the concentration for half-maximal inhibition (IC50) in data set [2] was more than 50 µM.

Turning to `CC(=O)O[C@@H]1[C@H]2[C@@H](OC(=O)c3ccccc3)[C@@H](C)C[C@]2(O)[C@H](OC(C)=O)[C@@]2(C)[C@@H]3CC(C)(C)C(=O)[C@@H]3C[C@@]12C`, in data set [1], the Activity result is listed as “Non-Toxic”. Also, the half-maximal inhibitory concentration (IC50) in data set [2] worked out at 33.7 µM.

In the case of `CC(=O)OC[C@@]12C[C@@]3(OC(C)=O)C(=O)C(C)(C)C[C@H]3[C@]1(C)[C@@H](OC(C)=O)[C@@]1(O)C[C@H](C)[C@H](OC(=O)c3ccccc3)[C@@H]1[C@H]2OC(C)=O`, the Activity result in data set [1] is given as “Non-Toxic”. In data set [2], the half-maximal inhibitory concentration (IC50) was more than 50 µM.

`CC(=O)O[C@@H]1[C@H]2[C@@H](OC(=O)c3ccccc3)[C@@H](C)C[C@]2(O)[C@H](OC(C)=O)[C@@]2(C)[C@@H]3C[C@@](C)(OC(C)=O)C[C@H](O)[C@]3(OC(C)=O)C[C@@]12C`: the Activity entry in data set [1] is “Non-Toxic”. The half-maximal inhibitory concentration (IC50) in data set [2] is more than 50 µM.

`CC(=O)O[C@@H]1[C@H]2[C@@H](OC(=O)c3ccccc3)[C@@H](C)C[C@]2(O)[C@H](OC(C)=O)[C@@]2(C)[C@@H]3C[C@@](C)(O)C[C@H](O)[C@]3(OC(C)=O)C[C@@]12C`: the Activity entry in data set [1] is “Non-Toxic”. The IC50 in data set [2] was more than 50 µM.

Regarding `CC(=O)O[C@H]1C[C@](C)(O)C[C@@H]2[C@@]1(O)C[C@@]1(C)[C@H](OC(C)=O)[C@H]3[C@@H](OC(=O)c4ccccc4)[C@@H](C)C[C@]3(O)[C@H](OC(C)=O)[C@@]21C`, the Activity result in data set [1] was “Non-Toxic”. The IC50 in data set [2] is more than 50 µM.

Regarding `CC(=O)O[C@@H]1[C@H]2[C@@H](OC(=O)c3ccccc3)[C@@H](C)C[C@]2(O)[C@H](OC(C)=O)[C@@]2(C)[C@@H]3C[C@@](C)(O)CC(=O)[C@]3(OC(C)=O)C[C@@]12C`, the Activity entry in data set [1] is recorded as “Non-Toxic”. Also, the IC50 in data set [2] was more than 50 µM.
